Test results: the EternaBench riboswitch data

Test system: MS2 coat protein
Test: apparent Kd, MS2 coat protein; higher = weaker binding; RNA-MaP array; FMN 200 µM where present
In short: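 Designs were transcribed by stalled E. coli RNA polymerase on Illumina sequencing-chip clusters. They were titrated with SNAP-549-labelled MS2 coat protein from 0.7 or 1.5 nM, doubling to 3 µM, in 100 mM Tris-HCl pH 7.5, 80 mM KCl, 4 mM MgCl2, BSA, DTT, yeast tRNA and Tween-20, without and then with constant ligand. The apparent Kd is the median of filtered per-cluster fits after normalisation of green signal to red-channel RNA signal and control-cluster median Fmax.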

[1] = designed as: OFF switch for flavin mononucleotide, no ligand
[2] = ligand present: flavin mononucleotide, designed as: OFF switch for flavin mononucleotide
[3] = designed as: ON switch for flavin mononucleotide, no ligand
[4] = ligand present: flavin mononucleotide, designed as: ON switch for flavin mononucleotide

Sequence | apparent Kd [1] [nM] | apparent Kd [2] [nM] | apparent Kd [3] [nM] | apparent Kd [4] [nM]
UGCCGAUGAGGAUAUACAUUGAAUUUGAUUCAUGUAAAACUACAUGAGGAUCACCCAUGUAGAAGGCAUUGGCU | 16.9 | 30.4 | – | –
CCGGAAACGGGUAGCUGACAUGAGGAUCACCCAUGUGUUUCACAGGAUAUGGAUCCUAAUUGGAUCCAGAAGGGUGUCAGCUAC | – | – | 1040 | 157
CUAACACAUGAGGAUCACCCAUGUUAGGAUAUUAGUACUAUUUACCACAUAAUGGCACUGAGAAGGAGCGGGUA | 29.3 | 31.3 | – | –
GCCUUACCGGUCAGGAUAUACACUCGUCACUCCUUGUAGAAGGGACAUGAGGAUCACCCAUGUACAUUACAUUC | 38.6 | 38 | – | –
AAAAAACAUGAGGAUCACCCAUGUGAGGAUAUCACUAGUCAGUCCUCGGAGUGAGUACUGAGAAGGCACAUAAA | 68.1 | 44.9 | – | –
AAAAAGUGAGGAUAUCGGAAAAAAAAAAAAAAAAAAAAAAACGAGAAGGCACAUGAGGAUCACCCAUGUAAAAA | 42.3 | 33.6 | – | –
ACGUCCCUCCAGAAGGGCAACUCGACAUGAGGAUCACCCAUGUUUACUUGCAGGAUAUGGUGGUAGAUCUAGUUAGCUCGAAGG | – | – | 176 | 47.4
GGAUCCAACACAGGAUAUGCUGGACUUUGUCCAGCAGAAGGGUGAAGAACAUGAGGAUCACCCAUGUGGAUCCAUAUAUGUAAU | – | – | 273 | 16.6
UUAAGUCAUGUAGGAUAUCCGAGGCGAAGCGUUGGAGAAGGACAUGAGGAUCACCCAUGUUCUAGCGUCUGAGUACAGAUGCAG | 29.5 | 94.7 | – | –
GGUGCACAUGAGAAGGCGAUCAUGAAACAUGAUCGAGGAUAUCAUGUAAACAUGAGGAUCACCCAUGUAUGGGAAAAGUGCACC | – | – | 114 | 10.9
UAUCUGUCGGUCAGGAUAUCGUUUGCCACUGUAGCCGAGAAGGGACAUGAGGAUCACCCAUGUGAUUCACGGCA | 23.1 | 27.1 | – | –
GGACAUGUCGUCUACAUGAGGAUCACCCAUGUCGAUAGACAUGAGGAUAUCGAUAAGAAUUGUAUCGAGAAGGCAUGUAGGUCC | – | – | 68.4 | 50.6
AUGACUUAUGUAGGAUAUGCAUAGAGUUGCUAUGCAGAAGGACAUGAGGAUCACCCAUGUAUGUAUACCUUACAAAACUAGCAU | 9.07 | 54 | – | –
ACAUGAGGAUCACCCAUGUUGACAUAGGAUAUACAACAAUAGUUACAAUCAUGUACUAUUUGAUAGUAGAAGGAUGGAACAUGA | 15.2 | 25.8 | – | –
AUGUGGUGCGUAGGAUAUCAUUGAGGAAAACCCUGAGAAGGACGUGAGGACAUGAGGAUCACCCAUGUGGAUCACCCAUGUCAU | 237 | 237 | – | –
UGUUGUAUUACAGGAUAUCUAUUGAUUUUAUUUAGAGAAGGGUAUUCACAUGAGGAUCACCCAUGUAUAUACGAGGAAGUUGUG | – | – | 54.6 | 62.7
GUCAGCUCGUGAGGAUAUACAACACUGCUUGGGCAGUGUAUUAAGAUCACAUGAGGAUCACCCAUGUAGAAGGCACGAGCUGAU | 13.9 | 216 | – | –
GGGUACAUCGGAGGAUAUCAUGUAAAUACAUGAGGAUCACCCAUGUCGAUGCAGACAUCGGAGAUUGAGAAGGCCGAUGUACCG | – | – | 974 | 78.4
UCUUGACAUGAGGAUCACCCAUGUCAGGAUAUAGUAGGACAAAUAAAUAAAAGUUCUACUAGAAGGGAUAUGGG | 24.9 | 46.8 | – | –
CACAAGAAAGUCGAACGUGUAACGAGAAGGUCUACAUCACAACAUGAGGAUCACCCAUGUGAUAAGAAGGAUAUUGUUGCGCGG | 8.76 | 8.32 | – | –
UAUGGUAAAGUCAGGAUAUACGUACGUCGUUCUAGGUAGAAGGGACAUGAGGAUCACCCAUGUAUGAUAGUGUU | 46.5 | 42.8 | – | –
UUUGAAUUGCAAGGAUAUCUUAUUUAGAUUUUAAGAGAAGGUGCUUUAUAGUUACAUGAGGAUCACCCAUGUAUUUCUUUUUAU | – | – | 25.5 | 17.7
AAGAAGUCAGGAUAUCCUGCUCGUCACUUGCGUGAUGAGUAGGAGAAGGGACAUGAGGAUCACCCAUGUAAAGU | 51.1 | 56.2 | – | –
UUAGCAACAUGAGGAUCACCCAUGUAGGAUAUCGCUAUUGUAAUCAUGAAACAUGAUUACAAUAGCGAGAAGGACAUAUGCUUU | 13.9 | 14.9 | – | –

Sequence | apparent Kd [1] [nM] | apparent Kd [2] [nM] | apparent Kd [3] [nM] | apparent Kd [4] [nM]
UUCCGGGUGCAGAAGGGAUAGGCCUAUUUUCGUGGUAUCCAAACCUUACAUGAGGAUCACCCAUGUCAGGAUAUGCCCACGGAA | 4.93 | 4.72 | – | –
AGUAAGAUGCAGAAGGUGUCAGCGAGAGCUGCGACAUGAGGAUCACCCAUGUGUCGGUGACGACACAAGGAUAUGCAUCUUACA | – | – | 407 | 227
GGUCGUCAAGUCAGGAUAUCGUUUGGUCGGUGUGGCGAGAAGGGACAUGAGGAUCACCCAUGUCGUCUCAUCAG | 27 | 29.9 | – | –
AACACACAUGAGGAUCACCCAUGUAAAAUUUAGCAAGGAUAUGGGUGCCGUAAUCGGUUACCAGAAGGUGCCUCAC | – | – | 103 | 59.8
UAAGUUGAGGAGAAGGGAGCACAUGAGGAUCACCCAUGUGGUCCUUUGUGCUCAGGAUAUCCAUGGAGCUCCGUCGCGUUCCAU | 4.49 | 3.32 | – | –
UAUAUAUAGUAAGGAUAUGUAAUUAUUUUAGAAACAGAAGGUACUGACAUGAGGAUCACCCAUGUUUUAGUGUGGGCAUGUAGA | 90.4 | 147 | – | –
UUAUUUUAAUGAGGAUAUAUACAACAUGAGGAUCACCCAUGUACCCAUGUAGUAGAAGGCAUAAUUUUUGAUAAUAACAUAACU | – | – | 49.5 | 31.6
GUAACAUGAGGAUCACCCAUGUAUAGAACACUCAAUAGAUCUGAGGAUAUAGUGGAAUUUACACACUAGAAGGCAGUGGGUGCA | – | – | 75.3 | 33.6
CCGGAAAAGGAGGAUAUAGGAGUCGAUAGACACCUAGAAGGUCUGACAUGAGGAUCACCCAUGUGUCCUACCGG | 21.2 | 30.2 | – | –
CACCGGUGUACAGGAUAUGCAUCUACGUGGGCUGCAGAAGGGUACAUGAGGAUCACCCAUGUCAACGAAUCCUCAAAUUAGCGA | 1030 | 1130 | – | –
GUAGUGUAGUGAGGAUAUACGAGAUCGAUAGAUCGGCGAUCCAUUUAUACAUGAGGAUCACCCAUGUAGAAGGCACUUCACUAC | 6.17 | 51 | – | –
UUACUACAUGAGGAUCACCCAUGUCAGGAUAUUGUCUAUACUUUGGAAUAUGUGUCGAUAAGAAGGGACUGUAU | 19.9 | 26.2 | – | –
UAUUAGUAAGGAUAUCUCGUCAUGGAGGAAACUCCAUGACGAGAGAAGGUACAUGAGGAUCACCCAUGUCUAUU | 16.1 | 18.3 | – | –
GGGUUGGGAGGAUAUCCAAUAUAUGACAUGAGGAUCACCCAUGUUUCCACUCGUACCUCCGGAGAAGGCCCAUCCC | 22.9 | 21.1 | – | –
GUGGCUAGUGCAGGAUAUUAGUGCGUGUAGUAUUGAGAAGGGCACAUGAGGAUCACCCAUGUGAUCAAUCACUGUUAAGGUCGC | 79.7 | 76.5 | – | –
AAAUUUAACGAAGGAUAUGGUUACAUGAGGAUCACCCAUGUGUGCCUUGUGAUCUUGUUUAAGUUCCAGAAGGUCGUAUACAUA | 41.7 | 183 | – | –
GCACUGACAGGAUAUACAUGAGGAUCACCCAUGUGACCCUUAGAGUACUCGCGUACUCGUAGAAGGGUCUGUGC | 36 | 105 | – | –
UUAUUAAGUGUGAGGAUAUGCUGGUCCUUGGAUCAGCAGAAGGCACAUGAGGAUCACCCAUGUACAAUAUAUUA | 38.5 | 251 | – | –
ACGCCCUAGUAGAAGGGACAUCGGCUGGUAAGCAUCAUCUCCUUCUCACAUGAGGAUCACCCAUGUCAGGAUAUACUAGGAUGC | 12.2 | 35.1 | – | –
GUAGCAACAUGAGGAUCACCCAUGUAGGAUAUCGCUAUUGUAAUCAUGAAACAUGAUUACAAUAGCGAGAAGGACAUAUGCUAU | 7 | 10.3 | – | –
GUUAAGUGAGGAUAUGGUGAGUAGUGCCUGAGCGCUGCUCACCAGAAGGCACAUGAGGAUCACCCAUGUAUAAC | 23 | 36 | – | –
CAGACGUCAGGAUAUCUGAUGUCUAACUUCGGUUAGACAUCAGAGAAGGGACAUGAGGAUCACCCAUGUCUGAA | 25.4 | 23.6 | – | –
AAUAUGAGCUGGUUUAAAUCCUAAACAUGAGGAUCACCCAUGUAGGAUAUCAGCACGAUAAGUGCUGAGAAGGACAUCCAGCUC | 15.1 | 15.2 | – | –
ACUAAACGAGGAUAUACUAACAAACCUCAAACAUACAUCAAACAUGAGGAUCACCCAUGUAGAAGGCGUAAACU | 37.6 | 17.6 | – | –
